Sampled rows, rich in hits. Any-hit rate of the full collection: about 4%.
OX1R antag-1 = blocks the human orexin 1 receptor | O43613 | CHO/OX1R cells, Fluo-8 calcium fluorescence, orexin A | inhibition, % at 5 µM | actives 0.43% (n = 330,000);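 active = inhibition above its plate's threshold, mean inhibition of all tested compounds on the plate plus 3 SD, cut at about 37% in these data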;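 note: 0% = orexin A challenge wells and 100% = SB-334867-A antagonist wells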
CHO parental Ca = signal in parental CHO cells, OX1R antagonist counter-screen. parental CHO-K1, ATP-induced calcium, Fluo-8 fluorescence. inhibition, % at 5.6 µM. actives 0.63% (n = 330,000). AID 463079;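 active = inhibition above that plate's mean sample inhibition plus 3 SD, cut at about 26% in these data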;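 note: 0% = ATP-challenged DMSO wells and 100% = DMSO wells without ATP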
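Material – parental CHO cells · Reagent – ATP stimulus · Compound – single nominal dose of 5.6 µM per compound · Detection – Fluo-8 fluorescence · Read-out basis – percent inhibition of calcium signal · Controls – ATP-challenged DMSO wells low, unchallenged DMSO wells high · Repeats – no replicates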
OX1R antag-2 = OX1R (human) antagonism. inhibition, % at 6.6 µM. actives 1.8% (n = 330,000). O43613. OX1R-expressing cells, FRET antagonist read-out; in the data active = inhibition mostly above about 38%, no sharp cut-off; inactive = mostly below about 40%;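 note: 0% = agonist challenge alone and 100% = reference antagonist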
TAAR1 ag = human TAAR1 agonism. Q96RJ0. CHO RD-HGA16 TAAR1, Fluo-8 calcium fluorescence; vehicle wells 0%, saturating PEA agonist 100%. activation, % at 3 µM. actives 0.99% (n = 360,000);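 active = activation above the mean activation of all test compounds in the run plus 3 SD, cut at about 38% in these data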
Target sequence (Q96RJ0 whole entry, looked up): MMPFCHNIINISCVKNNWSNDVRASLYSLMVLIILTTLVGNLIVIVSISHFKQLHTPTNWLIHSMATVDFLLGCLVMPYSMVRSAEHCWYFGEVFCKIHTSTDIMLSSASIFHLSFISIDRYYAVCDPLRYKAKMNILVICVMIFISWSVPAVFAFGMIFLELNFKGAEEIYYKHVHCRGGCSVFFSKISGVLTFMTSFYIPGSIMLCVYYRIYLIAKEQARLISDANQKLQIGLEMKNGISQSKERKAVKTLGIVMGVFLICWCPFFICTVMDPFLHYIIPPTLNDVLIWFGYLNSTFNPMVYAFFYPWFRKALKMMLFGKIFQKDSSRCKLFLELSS
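System: CHO-derived RD-HGA16 cells with stable Gα16 and human TAAR1. Times: 17-24 h plating, Fluo-8 75 min 37 °C, 30 min RT. Measured by: calcium-sensitive Fluo-8 signal, excitation 470-495, emission 515-575 nm. Read-out basis: % activation relative to PEA EC100 response. Control set: DMSO and PEA EC100. Repeats: no replicates (n 1).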
TAAR1 antagonist = human TAAR1 antagonism | inhibition, % at 3 µM | actives 1.5% (n = 360,000) | Q96RJ0 | CHO RD-HGA16 TAAR1, Fluo-8 calcium fluorescence, antagonist;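 active = inhibition above a per-plate cutoff, the mean inhibition of test compounds on that plate plus 3 SD, cut at about 49% in these data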;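 note: 0% = DMSO plus EC80 beta-PEA response and 100% = DMSO alone without agonist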
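Test system – hTAAR1-expressing CHO RD-HGA16 cells, Gα16-coupled · Reagent – β-PEA at EC80 concentration, post-compound challenge · Compound dosing – 3 µM, single point · Timing – 140 s kinetic read after compound, 140 s after agonist · Detection – Fluo-8 intracellular calcium dye fluorescence, real-time kinetic reads · Control set – DMSO and EC80 PEA controls · Repeats – n of 1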
NTR1 agonist = NTR1 (human) agonism. activation, % at 20 µM. actives 0.17% (n = 330,000). NTR1-U2OS beta-arrestin-GFP spot imaging, agonist mode;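 active = activation at or above 40% of the spot to cytoplasm intensity ratio, with at least 20 cells analyzed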;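 note: 0% = DMSO without peptide and 100% = 100 nM NTR1 peptide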
Starred values were filed as active, the others as inactive.

`Cc1ccc(NS(=O)(=O)c2ccc(OCC(=O)NCc3ccco3)cc2)cc1` gave OX1R antag-1 -13, CHO parental Ca -7, OX1R antag-2 7, TAAR1 ag 40*, TAAR1 antagonist 22 and NTR1 agonist 0.
`COc1ccccc1OCC(=O)NNC(=O)CSC(=S)N1CCCC1` gave OX1R antag-1 -1, CHO parental Ca -1, OX1R antag-2 1, TAAR1 ag -1, TAAR1 antagonist 13 and NTR1 agonist 6.
CC(=O)c1ccccc1NC(=O)C1CCCN(C(=O)c2ccc(Cl)cc2)C1 (stereo not given) was read as OX1R antag-1 -20, CHO parental Ca -12, OX1R antag-2 13, TAAR1 ag 4, TAAR1 antagonist 13 and NTR1 agonist -3.
`O=C(Nn1cnnc1)c1ccc([N+](=O)[O-])cc1Cl` gave OX1R antag-1 -14, CHO parental Ca -9, OX1R antag-2 16, TAAR1 ag 2, TAAR1 antagonist -27 and NTR1 agonist 2.
COc1cccc(Nc2nnc(SCC(=O)Nc3sccc3C(N)=O)s2)c1 was read as OX1R antag-1 15, CHO parental Ca 1, OX1R antag-2 63, TAAR1 ag 12, TAAR1 antagonist 68* and NTR1 agonist 6.
Screening Cc1onc(-c2ccccc2)c1C(=O)NCC1CCN(C(=O)C(=O)c2cccs2)CC1 returned TAAR1 ag 0 and TAAR1 antagonist -11.
`Cc1n[nH]c(=O)nc1NCCc1ccccc1` gave OX1R antag-1 -2, CHO parental Ca 5, OX1R antag-2 16, TAAR1 ag 40*, TAAR1 antagonist 0 and NTR1 agonist 6.
For Cc1ccc(S(=O)(=O)N(C)c2ccc(OCC(=O)Nc3nc4ccccc4s3)cc2)cc1 the results were OX1R antag-1 2, CHO parental Ca 15, OX1R antag-2 57*, TAAR1 ag 2, TAAR1 antagonist 7 and NTR1 agonist 1.
Screening Cc1c(Cl)cccc1NC(=O)C(=O)NNC(=O)c1ccccc1F returned OX1R antag-1 4, CHO parental Ca 24*, OX1R antag-2 18, TAAR1 ag 2, TAAR1 antagonist -13 and NTR1 agonist 0.
`N=c1c(C(=O)NCc2ccccc2)cc2c(=O)n3ccccc3nc2n1CCCN1CCOCC1` gave OX1R antag-1 -12, CHO parental Ca 0, OX1R antag-2 45*, TAAR1 ag 5, TAAR1 antagonist -2 and NTR1 agonist 0.
O=C(Nc1cccc2ncccc12)c1ccc(-c2ccc(Br)cc2)o1 was read as OX1R antag-1 -12, CHO parental Ca -33, OX1R antag-2 10, TAAR1 ag 12, TAAR1 antagonist 13 and NTR1 agonist 7.
CCOC(=O)N1CCN(C2=C(NS(=O)(=O)c3ccccc3)C(=O)c3ccccc3C2=O)CC1 was read as OX1R antag-1 -27, CHO parental Ca -30, OX1R antag-2 68*, TAAR1 ag 10, TAAR1 antagonist -31 and NTR1 agonist 2.
For NC(=O)c1ncn([C@@H]2O[C@H](C(=O)N[C@H](Cc3c[nH]c4ccccc34)C(=O)NCC(=O)N3CCCCC3)[C@@H](O)[C@H]2O)n1 the results were TAAR1 ag 1 and TAAR1 antagonist -4.
`Cc1cccc2cc3c(N)c(C(=O)Nc4ccc(N5CCOCC5)cc4)sc3nc12` gave OX1R antag-1 10, CHO parental Ca 0, OX1R antag-2 15, TAAR1 ag 5, TAAR1 antagonist 8 and NTR1 agonist 8.
`COc1cc(NC(=O)C(C)(C)C)c(C(=O)OCC(=O)Nc2cc(C)on2)cc1OC` gave TAAR1 ag 2 and TAAR1 antagonist -12.
C=CCOc1c(CCC)cc(CCC)cc1C(N)=O was read as OX1R antag-1 3, CHO parental Ca 94*, OX1R antag-2 -2, TAAR1 ag 4, TAAR1 antagonist -35 and NTR1 agonist 3.
Screening O=C1NC[C@@H](c2ccccc2)OC(=O)[C@@H](Cc2ccc(F)cc2)C/C=C\C[C@@H]1CC(=O)N(CCO)Cc1ccccc1 returned OX1R antag-1 -11, CHO parental Ca -19, OX1R antag-2 12, TAAR1 ag 38*, TAAR1 antagonist 69* and NTR1 agonist 4.
`COc1ccc(NC(=O)Nc2cccc3c2O[C@H](CN(C)C(=O)Nc2ccc(OC)cc2)[C@@H](C)CN([C@H](C)CO)C3=O)cc1` gave OX1R antag-1 -12, CHO parental Ca -6, OX1R antag-2 9, TAAR1 ag 17, TAAR1 antagonist 56* and NTR1 agonist 0.
`CCc1cc2c(nc1CC)CCCN2S(=O)(=O)c1ccc(C#N)cc1` gave TAAR1 ag 1 and TAAR1 antagonist 9.
O=C(N/N=C/C(Cl)=C/c1ccc([N+](=O)[O-])cc1)C(=O)Nc1cccc(C(=O)O)c1 was read as OX1R antag-1 -17, CHO parental Ca 3, OX1R antag-2 66*, TAAR1 ag 2, TAAR1 antagonist -32 and NTR1 agonist -1.
Screening Cc1ccccc1CS(=O)(=O)c1nnc([C@H](Cc2ccccc2)NC(=O)OC(C)(C)C)o1 returned OX1R antag-1 34, CHO parental Ca 51*, OX1R antag-2 1, TAAR1 ag 2, TAAR1 antagonist 23 and NTR1 agonist 0.
For NC(N)=N/N=C/c1ccc(Cl)c(Cl)c1 the results were OX1R antag-1 -9, CHO parental Ca -15, OX1R antag-2 15, TAAR1 ag 39*, TAAR1 antagonist -25 and NTR1 agonist 2.
Screening COc1ccc2cc(CCOC3CCCCO3)ncc2c1 (stereo not given) returned OX1R antag-1 -7, CHO parental Ca -4, OX1R antag-2 12, TAAR1 ag 4, TAAR1 antagonist 6 and NTR1 agonist 0.
`Cc1cccc2cc(C(c3nnnn3CC3CCCO3)N3CCc4ccccc4C3)c(=O)[nH]c12` (stereo not given) gave OX1R antag-1 -16, CHO parental Ca -18, OX1R antag-2 18 and NTR1 agonist 1.
For COc1cc([N+](=O)[O-])ccc1NC(=O)CCCOc1cccc(C)c1 the results were OX1R antag-1 -20, CHO parental Ca -13, OX1R antag-2 17, TAAR1 ag 1, TAAR1 antagonist 106* and NTR1 agonist 1.
For NC(=O)c1c(NC(=O)c2ccccc2F)sc2c1CCCC2 the results were OX1R antag-1 -17, CHO parental Ca -12, OX1R antag-2 74*, TAAR1 ag -1, TAAR1 antagonist -4 and NTR1 agonist 5.
For N#Cc1ccc(CSc2nnc(-c3ccncc3)n2CCc2ccccc2)cc1 the results were OX1R antag-1 -15, CHO parental Ca -22, OX1R antag-2 47, TAAR1 ag 5, TAAR1 antagonist -14 and NTR1 agonist 0.
`Cc1cc(C(=O)COC(=O)c2ccccc2O)c(C)n1CC1CCCO1` (stereo not given) gave OX1R antag-1 6, CHO parental Ca -4, OX1R antag-2 6, TAAR1 ag 10, TAAR1 antagonist -1 and NTR1 agonist 3.

Assay outcomes as filed in PubChem.
